Results published in ChEMBL document CHEMBL1137333, “Synthesis, radiosynthesis, and biological evaluation of carbon-11 labeled 2beta-carbomethoxy-3beta-(3'-((Z)-2-haloethenyl)phenyl)nortropanes: candidate radioligands for in vivo imaging of the serotonin transporter with positron emission tomography” (J Med Chem, 2006).

How the values were obtained:
Cynomolgus monkey [1] = assay: Uptake in anesthetized cynomolgus monkey caudate after 75.0 mins; type: ADME, organism-based, Caudate nucleus; conditions: in vivo, 1.25 h
Summary of the method: (§1)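 Baseline microPET (Concorde P4) regional brain time-activity curves in anesthetized cynomolgus monkey following injection of the [11C]-labelled tracer, with radioactivity followed over the scan.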

Cynomolgus monkey [2] = assay: Uptake in anesthetized cynomolgus monkey medulla after 0.5 mins; type: ADME, organism-based, Medulla of organ; conditions: in vivo
Summary of the method: (§2)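 Baseline microPET scan (P4 scanner) of anesthetized cynomolgus monkeys after injection of the carbon-11 labelled nortropane tracer. Two baseline studies were run per tracer. Radioactivity was followed over time in regional brain time-activity curves.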

Cynomolgus monkey [3] = assay: Ratio of uptake in occipital to cerebellum of anesthetized cynomolgus monkey after 85 mins; type: ADME, organism-based; conditions: in vivo
Summary of the method: (§3)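 Baseline microPET (Concorde P4) in anesthetized cynomolgus monkey after injection of the [11C]-labelled tracer. Regional time-activity curves were taken, and each region's uptake was divided by cerebellum uptake (low-SERT reference) at 65, 85 and 105 min postinjection.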

Cynomolgus monkey [4] = assay: Uptake in anesthetized cynomolgus monkey midbrain after 105.0 mins; type: ADME, organism-based; conditions: in vivo, 1.75 h; summary of the method: as §2
Cynomolgus monkey [5] = assay: Uptake in anesthetized cynomolgus monkey midbrain after 45.0 mins; type: ADME, organism-based; conditions: in vivo, 0.75 h; summary of the method: as §2
Cynomolgus monkey [6] = assay: Ratio of uptake in caudate to cerebellum of anesthetized cynomolgus monkey after 85 mins; type: ADME, organism-based; conditions: in vivo; summary of the method: as §3
Cynomolgus monkey [7] = assay: Uptake in anesthetized cynomolgus monkey medulla after 75.0 mins; type: ADME, organism-based, Medulla of organ; conditions: in vivo, 1.25 h; summary of the method: as §2
Cynomolgus monkey [8] = assay: Uptake in anesthetized cynomolgus monkey putamen after 45.0 mins; type: ADME, organism-based; conditions: in vivo, 0.75 h
Summary of the method: (§4)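 Baseline microPET (Concorde P4) scan in anesthetized cynomolgus monkeys after injection of the carbon-11 labeled tracer, with no chase drug. Regional brain time-activity curves were followed over the scan. Tracer radiochemical purity and specific activity were determined by analytical HPLC at the time of injection.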

Cynomolgus monkey [9] = assay: Ratio of uptake in medulla to cerebellum of anesthetized cynomolgus monkey after 85 mins; type: ADME, organism-based; conditions: in vivo; summary of the method: as §3
Cynomolgus monkey [10] = assay: Uptake in anesthetized cynomolgus monkey putamen after 35.0 mins; type: ADME, organism-based; conditions: in vivo; summary of the method: as §4
Cynomolgus monkey [11] = assay: Uptake in anesthetized cynomolgus monkey occipital after 4.5 mins; type: ADME, organism-based, Occipital cortex; conditions: in vivo, 0.075 h; summary of the method: as §2
Cynomolgus monkey [12] = assay: Ratio of uptake in thalamus to cerebellum of anesthetized cynomolgus monkey after 65 mins; type: ADME, organism-based; conditions: in vivo; summary of the method: as §3
Cynomolgus monkey [13] = assay: Ratio of uptake in occipital to cerebellum of anesthetized cynomolgus monkey after 105 mins; type: ADME, organism-based; conditions: in vivo, 1.75 h; summary of the method: as §3
Cynomolgus monkey [14] = assay: Uptake in anesthetized cynomolgus monkey pons after 1.5 mins; type: ADME, organism-based, Macaca mulatta; conditions: rhesus monkey, in vivo, 0.025 h; summary of the method: as §2
Cynomolgus monkey [15] = assay: Uptake in anesthetized cynomolgus monkey medulla after 2.5 mins; type: ADME, organism-based, Medulla of organ; conditions: in vivo; summary of the method: as §2
Cynomolgus monkey [16] = assay: Uptake in anesthetized cynomolgus monkey thalamus after 115.0 mins; type: ADME, organism-based; conditions: in vivo; summary of the method: as §4
Cynomolgus monkey [17] = assay: Uptake in anesthetized cynomolgus monkey medulla after 6.5 mins; type: ADME, organism-based, Medulla of organ; conditions: in vivo; summary of the method: as §2
Cynomolgus monkey [18] = assay: Uptake in anesthetized cynomolgus monkey midbrain after 55.0 mins; type: ADME, organism-based; conditions: in vivo; summary of the method: as §2
Cynomolgus monkey [19] = assay: Uptake in anesthetized cynomolgus monkey putamen after 2.5 mins; type: ADME, organism-based; conditions: in vivo; summary of the method: as §4
Cynomolgus monkey [20] = assay: Uptake in anesthetized cynomolgus monkey occipital after 0.5 mins; type: ADME, organism-based, Occipital cortex; conditions: in vivo; summary of the method: as §2
Cynomolgus monkey [21] = assay: Uptake in anesthetized cynomolgus monkey frontal after 75.0 mins; type: ADME, organism-based, Frontal cortex; conditions: in vivo, 1.25 h; summary of the method: as §2
Cynomolgus monkey [22] = assay: Uptake in anesthetized cynomolgus monkey frontal after 105.0 mins; type: ADME, organism-based, Frontal cortex; conditions: in vivo, 1.75 h; summary of the method: as §2
Cynomolgus monkey [23] = assay: Uptake in anesthetized cynomolgus monkey medulla after 55.0 mins; type: ADME, organism-based, Medulla of organ; conditions: in vivo; summary of the method: as §2
Cynomolgus monkey [24] = assay: Uptake in anesthetized cynomolgus monkey medulla after 3.5 mins; type: ADME, organism-based, Medulla of organ; conditions: in vivo; summary of the method: as §2
Cynomolgus monkey [25] = assay: Uptake in anesthetized cynomolgus monkey caudate after 115.0 mins; type: ADME, organism-based, Caudate nucleus; conditions: in vivo; summary of the method: as §1
Cynomolgus monkey [26] = assay: Uptake in anesthetized cynomolgus monkey medulla after 4.5 mins; type: ADME, organism-based, Medulla of organ; conditions: in vivo, 0.075 h; summary of the method: as §2
Cynomolgus monkey [27] = assay: Uptake in anesthetized cynomolgus monkey occipital after 65.0 mins; type: ADME, organism-based, Macaca mulatta, Occipital cortex; conditions: rhesus monkey, in vivo; summary of the method: as §2
Cynomolgus monkey [28] = assay: Uptake in anesthetized cynomolgus monkey frontal after 0.5 mins; type: ADME, organism-based, Frontal cortex; conditions: in vivo; summary of the method: as §1
Cynomolgus monkey [29] = assay: Ratio of uptake in thalamus to cerebellum of anesthetized cynomolgus monkey after 105 mins; type: ADME, organism-based; conditions: in vivo, 1.75 h; summary of the method: as §3
Cynomolgus monkey [30] = assay: Uptake in anesthetized cynomolgus monkey occipital after 12.5 mins; type: ADME, organism-based, Macaca mulatta, Occipital cortex; conditions: rhesus monkey, in vivo; summary of the method: as §2
Cynomolgus monkey [31] = assay: Uptake in anesthetized cynomolgus monkey cerebellum after 18.5 mins; type: ADME, organism-based, Macaca mulatta; conditions: rhesus monkey, in vivo; summary of the method: as §1
Cynomolgus monkey [32] = assay: Uptake in anesthetized cynomolgus monkey thalamus after 18.5 mins; type: ADME, organism-based; conditions: in vivo; summary of the method: as §4
Cynomolgus monkey [33] = assay: Uptake in anesthetized cynomolgus monkey pons after 85.0 mins; type: ADME, organism-based; conditions: in vivo; summary of the method: as §4
Cynomolgus monkey [34] = assay: Uptake in anesthetized cynomolgus monkey frontal after 27.5 mins; type: ADME, organism-based, Frontal cortex; conditions: in vivo; summary of the method: as §2
Cynomolgus monkey [35] = assay: Uptake in anesthetized cynomolgus monkey medulla after 65.0 mins; type: ADME, organism-based, Medulla of organ; conditions: in vivo; summary of the method: as §2

SMILES: [11CH3]OC(=O)[C@@H]1C2CCC(C[C@@H]1c1cccc(/C=C/Br)c1)N2 (stereo not given in full)
- Drug uptake (Cynomolgus monkey [1]): 6.61
- Drug uptake (Cynomolgus monkey [2]): 0.02
- Ratio (Cynomolgus monkey [3]): 0.9
- Drug uptake (Cynomolgus monkey [4]): 7.72
- Drug uptake (Cynomolgus monkey [5]): 7.58
- Ratio (Cynomolgus monkey [6]): 1.5
- Drug uptake (Cynomolgus monkey [7]): 7.18
- Drug uptake (Cynomolgus monkey [8]): 7.28
- Ratio (Cynomolgus monkey [9]): 1.6
- Drug uptake (Cynomolgus monkey [10]): 7
- Drug uptake (Cynomolgus monkey [11]): 2.14
- Ratio (Cynomolgus monkey [12]): 1.3
- Ratio (Cynomolgus monkey [13]): 0.9
- Drug uptake (Cynomolgus monkey [14]): 0.34
- Drug uptake (Cynomolgus monkey [15]): 1.32
- Drug uptake (Cynomolgus monkey [16]): 6.26
- Drug uptake (Cynomolgus monkey [17]): 5.27
- Drug uptake (Cynomolgus monkey [18]): 7.74
- Drug uptake (Cynomolgus monkey [19]): 1.01
- Drug uptake (Cynomolgus monkey [20]): 0.01
- Drug uptake (Cynomolgus monkey [21]): 3.78
- Drug uptake (Cynomolgus monkey [22]): 3.7
- Drug uptake (Cynomolgus monkey [23]): 7.31
- Drug uptake (Cynomolgus monkey [24]): 2.5
- Drug uptake (Cynomolgus monkey [25]): 6.42
- Drug uptake (Cynomolgus monkey [26]): 3.57
- Drug uptake (Cynomolgus monkey [27]): 5.14
- Drug uptake (Cynomolgus monkey [28]): 0.01
- Ratio (Cynomolgus monkey [29]): 1.6
- Drug uptake (Cynomolgus monkey [30]): 4.08
- Drug uptake (Cynomolgus monkey [31]): 6.13
- Drug uptake (Cynomolgus monkey [32]): 5.21
- Drug uptake (Cynomolgus monkey [33]): 7.24
- Drug uptake (Cynomolgus monkey [34]): 3.61
- Drug uptake (Cynomolgus monkey [35]): 7.11
